B1: Osa-1-4 twister ribozyme (parent)
chain: CCGCCUAACACUGCCAAUGCCGGUCCCAAGCCCGGAUAAAAGUGGAGGGGGCGG

Variants of: B1
Assay: self-cleavage, relative activity (ratio to wild type); higher = more cleavage; co-transcriptional
Summary of the method: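 A DNA template for a 54-nucleotide Oryza sativa twister ribozyme was synthesised with 97 % wild-type base and 1 % of each other base at the 48 positions downstream of the cleavage site. It was transcribed in vitro for 2 h at 37 °C, allowing co-transcriptional self-cleavage, then reverse-transcribed with a template-switching oligonucleotide, PCR-amplified and deep-sequenced. Cleavage status was scored from reads with or without upstream sequence. Relative activity is fraction cleaved normalised to wild type.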
A17U U24G gave a self-cleavage of 0.03.
Work on A17U U24C yielded a self-cleavage of 0.44.
Work on A17U U24A yielded a self-cleavage of 0.3.
A17U C25A showed a self-cleavage of 0.14.
A17U C25U gave a self-cleavage of 0.93.
Work on A17U C25G yielded a self-cleavage of 0.1.
Work on U18C U24A yielded a self-cleavage of 0.21.
U18C U24G showed a self-cleavage of 0.02.
With U18C U24C the self-cleavage was 0.24.
Work on A17U G19A yielded a self-cleavage of 0.83.
A17U G19U gave a self-cleavage of 0.38.
A17U G19C gave a self-cleavage of 0.43.
Work on A17U G23A yielded a self-cleavage of 0.56.
A17U G23U showed a self-cleavage of 0.13.
A17U G23C showed a self-cleavage of 0.06.
Variant G19A G44A has a self-cleavage of 0.23.
G19A G44U showed a self-cleavage of 0.4.
In the case of G19A G44C, the self-cleavage is reported as 0.72.
With G19U U18C the self-cleavage was 0.36.
In the case of G19U U18G, the self-cleavage is reported as 0.33.
Work on G19U U18A yielded a self-cleavage of 0.11.
For A17U G13C, the self-cleavage was 0.03.
A17U G13A gave a self-cleavage of 0.14.
For A17U G13U, the self-cleavage was 0.03.
G19U G51A showed a self-cleavage of 0.15.
Variant G19U G51U has a self-cleavage of 0.08.
In the case of G19U G51C, the self-cleavage is reported as 0.07.
G19C G49U showed a self-cleavage of 0.04.
Work on G19C G49A yielded a self-cleavage of 0.04.
In the case of G19C G49C, the self-cleavage is reported as 0.03.
G19A G22A gave a self-cleavage of 0.35.
In the case of G19A G22C, the self-cleavage is reported as 0.05.
Work on G19A G22U yielded a self-cleavage of 0.12.
Work on G19C U37C yielded a self-cleavage of 0.64.
In the case of G19C U37A, the self-cleavage is reported as 0.46.
For G19C U37G, the self-cleavage was 0.24.
Variant U18A U43G has a self-cleavage of 0.58.
With U18A U43C the self-cleavage was 0.36.
U18A U43A gave a self-cleavage of 0.83.
For C20A C21U, the self-cleavage was 0.86.
Work on C20A C21A yielded a self-cleavage of 0.78.
C20A C21G gave a self-cleavage of 0.12.
For A17U G35U, the self-cleavage was 0.92.
For A17U G35A, the self-cleavage was 0.9.
For A17U G35C, the self-cleavage was 0.86.
C20A gave a self-cleavage of 0.86.
With A17U C9G the self-cleavage was 0.8.
Variant A17U C9A has a self-cleavage of 0.41.
Variant A17U C9U has a self-cleavage of 0.81.
For A17U U12G, the self-cleavage was 0.44.
Work on A17U U12A yielded a self-cleavage of 0.94.
In the case of A17U U12C, the self-cleavage is reported as 0.58.
A17U G22A showed a self-cleavage of 1.04.
In the case of A17U G22U, the self-cleavage is reported as 0.63.
A17U G22C showed a self-cleavage of 0.11.
Variant G19A U37C has a self-cleavage of 1.03.
G19A U37A gave a self-cleavage of 0.88.
With G19A U37G the self-cleavage was 1.
In the case of A17U G44C, the self-cleavage is reported as 0.98.
For A17U G44A, the self-cleavage was 1.
A17U G44U showed a self-cleavage of 0.94.
Work on A17U C20A yielded a self-cleavage of 0.85.
A17U C20U gave a self-cleavage of 0.95.
A17U C20G showed a self-cleavage of 0.23.
Work on G19U G54A yielded a self-cleavage of 0.16.
G19U G54C gave a self-cleavage of 0.1.
With G19U G54U the self-cleavage was 0.54.
For G19U G34C, the self-cleavage was 0.2.
G19U G34U gave a self-cleavage of 0.3.
Variant G19U G34A has a self-cleavage of 0.52.
Work on G19U G48A yielded a self-cleavage of 0.04.
Work on G19U G48C yielded a self-cleavage of 0.03.
G19U G48U gave a self-cleavage of 0.04.
A17U C32A gave a self-cleavage of 0.13.
A17U C32G showed a self-cleavage of 0.17.
Work on A17U C32U yielded a self-cleavage of 0.25.
Work on U18G U37C yielded a self-cleavage of 0.86.
Variant U18G U37A has a self-cleavage of 0.59.
With U18G U37G the self-cleavage was 0.85.
G19C G47A showed a self-cleavage of 0.03.
Work on G19C G47U yielded a self-cleavage of 0.04.
G19C G47C showed a self-cleavage of 0.02.
For G19C G50C, the self-cleavage was 0.06.
Work on G19C G50A yielded a self-cleavage of 0.24.
G19C G50U gave a self-cleavage of 0.07.
A17U G47A showed a self-cleavage of 0.47.
For A17U G47C, the self-cleavage was 0.16.
With A17U G47U the self-cleavage was 0.45.
G19A G35C showed a self-cleavage of 0.68.
For G19A G35U, the self-cleavage was 0.2.
In the case of G19A G35A, the self-cleavage is reported as 0.83.
In the case of U18G U24C, the self-cleavage is reported as 0.38.
Work on U18G U24A yielded a self-cleavage of 0.53.
In the case of U18G U24G, the self-cleavage is reported as 0.05.
For A17U A41G, the self-cleavage was 0.9.
For A17U A41C, the self-cleavage was 0.98.
In the case of A17U A41U, the self-cleavage is reported as 0.96.
In the case of A17U G50U, the self-cleavage is reported as 1.02.
Variant A17U G50C has a self-cleavage of 1.02.
A17U G50A gave a self-cleavage of 0.69.
G19C U43C gave a self-cleavage of 0.05.
G19C U43A gave a self-cleavage of 0.07.
For G19C U43G, the self-cleavage was 0.07.
In the case of G19U G35A, the self-cleavage is reported as 0.21.
For G19U G35C, the self-cleavage was 0.6.
In the case of G19U G35U, the self-cleavage is reported as 0.76.
For A17U G34A, the self-cleavage was 0.82.
A17U G34U showed a self-cleavage of 0.78.
In the case of A17U G34C, the self-cleavage is reported as 0.5.
U18A U24G showed a self-cleavage of 0.02.
In the case of U18A U24C, the self-cleavage is reported as 0.37.
U18A U24A gave a self-cleavage of 0.25.
G19U G30U gave a self-cleavage of 0.04.
With G19U G30C the self-cleavage was 0.05.
Work on G19U G30A yielded a self-cleavage of 0.05.
With G19U U43C the self-cleavage was 0.07.
Variant G19U U43A has a self-cleavage of 0.11.
With G19U U43G the self-cleavage was 0.09.
Variant G19C G44U has a self-cleavage of 0.07.
In the case of G19C G44C, the self-cleavage is reported as 0.14.
G19C G44A showed a self-cleavage of 0.07.
For A17U G30C, the self-cleavage was 0.06.
Variant A17U G30U has a self-cleavage of 0.04.
A17U G30A showed a self-cleavage of 0.05.
For C20A C25G, the self-cleavage was 0.11.
C20A C25A gave a self-cleavage of 0.19.
Variant G19U G49U has a self-cleavage of 0.03.
With G19U G49A the self-cleavage was 0.04.
Variant G19U G49C has a self-cleavage of 0.04.
Variant A17U U37G has a self-cleavage of 1.01.
A17U U37C gave a self-cleavage of 1.06.
Work on A17U U37A yielded a self-cleavage of 0.73.
G19C G30A gave a self-cleavage of 0.02.
G19C G30C gave a self-cleavage of 0.03.
In the case of G19C G30U, the self-cleavage is reported as 0.02.
With A17U C27A the self-cleavage was 0.29.
With A17U C27U the self-cleavage was 0.25.
For A17U C27G, the self-cleavage was 0.13.
Work on G19C G34C yielded a self-cleavage of 0.05.
G19C G34A gave a self-cleavage of 0.1.
For G19C G34U, the self-cleavage was 0.07.
G19C G48A gave a self-cleavage of 0.02.
With G19C G48U the self-cleavage was 0.03.
With G19C G48C the self-cleavage was 0.02.
A17U C33U gave a self-cleavage of 0.85.
With A17U C33G the self-cleavage was 0.06.
With A17U C33A the self-cleavage was 0.19.
With U18C the self-cleavage was 0.96.
U18A gave a self-cleavage of 0.95.
U18G showed a self-cleavage of 0.84.
In the case of A17U U18A, the self-cleavage is reported as 0.89.
In the case of A17U U18G, the self-cleavage is reported as 0.87.
Work on A17U U18C yielded a self-cleavage of 0.9.
In the case of A17U G48A, the self-cleavage is reported as 0.16.
A17U G48U gave a self-cleavage of 0.08.
With A17U G48C the self-cleavage was 0.13.
Variant A17U A46C has a self-cleavage of 0.04.
Variant A17U A46U has a self-cleavage of 0.1.
A17U A46G gave a self-cleavage of 0.09.
With G19C G22C the self-cleavage was 0.03.
Variant G19C G22U has a self-cleavage of 0.03.
Variant G19C G22A has a self-cleavage of 0.06.
In the case of G19C U24G, the self-cleavage is reported as 0.04.
G19C U24C gave a self-cleavage of 0.04.
In the case of G19C U24A, the self-cleavage is reported as 0.04.
A17U G53U gave a self-cleavage of 0.41.
Work on A17U G53A yielded a self-cleavage of 0.95.

Reference: the RNAGym collection of RNA variant scans (doi:10.1002/anie.201605470)
